From ChEMBL document CHEMBL1275272, “Synthesis, characterization and antimicrobial activity of some disubstituted 1,3,4-oxadiazoles carrying 2-(aryloxymethyl)phenyl moiety” (2010)
In brackets after ≈: the same amount, converted by molar mass.

Experiments:
Assay type in all cases: functional
Aspergillus fumigatus = test: Antifungal activity against Aspergillus fumigatus after 16 to 18 hrs by serial dilution method; conditions: for MIC: Aspergillus fumigatus
[1] = system: Trichophyton mentagrophytes; test: Antifungal activity against Trichophyton mentagrophytes after 16 to 18 hrs by serial dilution method; conditions: for MIC: Trichophyton mentagrophytes
Talaromyces marneffei = test: Antifungal activity against Penicillium marneffei after 16 to 18 hrs by serial dilution method; conditions: for MIC: Talaromyces marneffei
Outline: (§1)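 The test compound was dissolved in DMF and serially diluted. A standard drop of the prepared microbial culture was added to each dilution, and tubes were incubated at 37 °C for 16–18 h. MIC was taken as the highest dilution that stayed clear with no visible turbidity.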

Escherichia coli = test: Antibacterial activity against Escherichia coli after 16 to 18 hrs by serial dilution method; conditions: for MIC: Escherichia coli; outline: as §1
Klebsiella pneumoniae = test: Antibacterial activity against Klebsiella pneumoniae after 16 to 18 hrs by serial dilution method; conditions: for MIC: Klebsiella pneumoniae
Staphylococcus aureus = test: Antibacterial activity against Staphylococcus aureus after 16 to 18 hrs by serial dilution method; conditions: for MIC: Staphylococcus aureus; outline: as §1
Aspergillus flavus = test: Antifungal activity against Aspergillus flavus after 16 to 18 hrs by serial dilution method; conditions: for MIC: Aspergillus flavus; outline: as §1
Pseudomonas aeruginosa = test: Antibacterial activity against Pseudomonas aeruginosa after 16 to 18 hrs by serial dilution method; conditions: for MIC: Pseudomonas aeruginosa; outline: as §1

| SMILES | MIC (Aspergillus fumigatus) [µg/mL] | MIC [1] [µg/mL] | MIC (Talaromyces marneffei) [µg/mL] | MIC (Escherichia coli) [µg/mL] | MIC (Klebsiella pneumoniae) [µg/mL] | MIC (Staphylococcus aureus) [µg/mL] | MIC (Aspergillus flavus) [µg/mL] | MIC (Pseudomonas aeruginosa) [µg/mL] | inhibition zone (IZ) (Aspergillus fumigatus) [mm] | inhibition zone (IZ) [1] [mm] | inhibition zone (IZ) (Talaromyces marneffei) [mm] | inhibition zone (IZ) (Escherichia coli) [mm] | inhibition zone (IZ) (Klebsiella pneumoniae) [mm] | inhibition zone (IZ) (Staphylococcus aureus) [mm] | inhibition zone (IZ) (Aspergillus flavus) [mm] | inhibition zone (IZ) (Pseudomonas aeruginosa) [mm] |
| --- | --- | --- | --- | --- | --- | --- | --- | --- | --- | --- | --- | --- | --- | --- | --- | --- |
| Clc1ccc(OCc2ccccc2-c2nnc(SCc3ccccc3)o2)cc1 | 25 (≈ 61.1 µM) | 25 (≈ 61.1 µM) | 25 (≈ 61.1 µM) | 25 (≈ 61.1 µM) | 25 (≈ 61.1 µM) | 25 (≈ 61.1 µM) | 25 (≈ 61.1 µM) | 25 (≈ 61.1 µM) | <10 | <10 | <10 | <10 | <10 | <10 | <10 | <10 |
| Cc1ccccc1OCc1ccccc1-c1nnc(SCc2ccc(Cl)cc2Cl)o1 | 6.25 (≈ 13.7 µM) | 12.5 (≈ 27.3 µM) | 6.25 (≈ 13.7 µM) | 12.5 (≈ 27.3 µM) | 6.25 (≈ 13.7 µM) | 6.25 (≈ 13.7 µM) | 6.25 (≈ 13.7 µM) | 6.25 (≈ 13.7 µM) | 16 | 11 | 16 | 11 | 16 | 16 | 16 | 16 |
| Cc1cccc(OCc2ccccc2-c2nnc(SCc3ccc(Cl)cc3Cl)o2)c1 | 6.25 (≈ 13.7 µM) | 12.5 (≈ 27.3 µM) | 6.25 (≈ 13.7 µM) | 6.25 (≈ 13.7 µM) | 6.25 (≈ 13.7 µM) | 6.25 (≈ 13.7 µM) | 12.5 (≈ 27.3 µM) | 6.25 (≈ 13.7 µM) | 16 | 11 | 16 | 16 | 16 | 16 | 11 | 16 |
| Cc1ccccc1OCc1ccccc1-c1nnc(SCc2ccc(Cl)cc2)o1 | 12.5 (≈ 29.6 µM) | 12.5 (≈ 29.6 µM) | 12.5 (≈ 29.6 µM) | 12.5 (≈ 29.6 µM) | 12.5 (≈ 29.6 µM) | 12.5 (≈ 29.6 µM) | 12.5 (≈ 29.6 µM) | 12.5 (≈ 29.6 µM) | 11 | 11 | 11 | 11 | 11 | 11 | 11 | 11 |
| Cc1cccc(OCc2ccccc2-c2nnc(SCc3ccc(Cl)cc3)o2)c1 | 12.5 (≈ 29.6 µM) | 12.5 (≈ 29.6 µM) | 12.5 (≈ 29.6 µM) | 12.5 (≈ 29.6 µM) | 12.5 (≈ 29.6 µM) | 12.5 (≈ 29.6 µM) | 12.5 (≈ 29.6 µM) | 12.5 (≈ 29.6 µM) | 11 | 11 | 11 | 11 | 11 | 11 | 11 | 11 |
| Cc1ccc(OCc2ccccc2-c2nnc(SCc3ccc(Cl)cc3)o2)cc1 | 12.5 (≈ 29.6 µM) | 12.5 (≈ 29.6 µM) | 12.5 (≈ 29.6 µM) | 12.5 (≈ 29.6 µM) | 12.5 (≈ 29.6 µM) | 12.5 (≈ 29.6 µM) | 12.5 (≈ 29.6 µM) | 12.5 (≈ 29.6 µM) | 11 | 11 | 11 | 11 | 11 | 11 | 11 | 11 |
| Clc1ccc(CSc2nnc(-c3ccccc3COc3ccc(Cl)cc3)o2)cc1 | 12.5 (≈ 28.2 µM) | 12.5 (≈ 28.2 µM) | 12.5 (≈ 28.2 µM) | 12.5 (≈ 28.2 µM) | 12.5 (≈ 28.2 µM) | 12.5 (≈ 28.2 µM) | 12.5 (≈ 28.2 µM) | 12.5 (≈ 28.2 µM) | 11 | 11 | 11 | 11 | 11 | 11 | 11 | 11 |
| Cc1cccc(CSc2nnc(-c3ccccc3COc3ccccc3C)o2)c1 | 6.25 (≈ 15.5 µM) | 12.5 (≈ 31.1 µM) | 12.5 (≈ 31.1 µM) | 12.5 (≈ 31.1 µM) | 12.5 (≈ 31.1 µM) | 12.5 (≈ 31.1 µM) | 12.5 (≈ 31.1 µM) | 12.5 (≈ 31.1 µM) | 16 | 11 | 11 | 11 | 11 | 11 | 11 | 11 |
| Cc1cccc(CSc2nnc(-c3ccccc3COc3cccc(C)c3)o2)c1 | 6.25 (≈ 15.5 µM) | 12.5 (≈ 31.1 µM) | 12.5 (≈ 31.1 µM) | 12.5 (≈ 31.1 µM) | 12.5 (≈ 31.1 µM) | 12.5 (≈ 31.1 µM) | 12.5 (≈ 31.1 µM) | 12.5 (≈ 31.1 µM) | 16 | 11 | 11 | 11 | 11 | 11 | 11 | 11 |
| Cc1ccc(OCc2ccccc2-c2nnc(SCc3cccc(C)c3)o2)cc1 | 12.5 (≈ 31.1 µM) | 12.5 (≈ 31.1 µM) | 12.5 (≈ 31.1 µM) | 12.5 (≈ 31.1 µM) | 12.5 (≈ 31.1 µM) | 12.5 (≈ 31.1 µM) | 12.5 (≈ 31.1 µM) | 12.5 (≈ 31.1 µM) | 11 | 11 | 11 | 11 | 11 | 11 | 11 | 11 |
| Cc1ccccc1OCc1ccccc1-c1nnc(-c2cccnc2Cl)o1 |  |  |  | 12.5 (≈ 33.1 µM) | 12.5 (≈ 33.1 µM) | 12.5 (≈ 33.1 µM) |  | 12.5 (≈ 33.1 µM) |  |  |  | 11 | 11 | 11 |  | 11 |
| Cc1cccc(OCc2ccccc2-c2nnc(-c3cccnc3Cl)o2)c1 |  |  |  | 12.5 (≈ 33.1 µM) | 12.5 (≈ 33.1 µM) | 12.5 (≈ 33.1 µM) |  | 12.5 (≈ 33.1 µM) |  |  |  | 11 | 11 | 11 |  | 11 |
| Clc1ccc(OCc2ccccc2-c2nnc(-c3cccnc3Cl)o2)cc1 |  |  |  | 12.5 (≈ 31.4 µM) | 12.5 (≈ 31.4 µM) | 12.5 (≈ 31.4 µM) |  | 12.5 (≈ 31.4 µM) |  |  |  | 11 | 11 | 11 |  | 11 |
| O=C(O)c1cn(C2CC2)c2cc(N3CCNCC3)c(F)cc2c1=O [CIPROFLOXACIN] |  |  |  |  | 1.56 (≈ 4.71 µM) |  |  |  |  |  |  |  | 22 | 30 |  | 25 |

Continued, in another order:

| MIC (Aspergillus fumigatus) [µg/mL] | MIC [1] [µg/mL] | MIC (Talaromyces marneffei) [µg/mL] | MIC (Escherichia coli) [µg/mL] | MIC (Klebsiella pneumoniae) [µg/mL] | MIC (Staphylococcus aureus) [µg/mL] | MIC (Aspergillus flavus) [µg/mL] | MIC (Pseudomonas aeruginosa) [µg/mL] | SMILES | inhibition zone (IZ) (Aspergillus fumigatus) [mm] | inhibition zone (IZ) [1] [mm] | inhibition zone (IZ) (Talaromyces marneffei) [mm] | inhibition zone (IZ) (Escherichia coli) [mm] | inhibition zone (IZ) (Klebsiella pneumoniae) [mm] | inhibition zone (IZ) (Staphylococcus aureus) [mm] | inhibition zone (IZ) (Aspergillus flavus) [mm] | inhibition zone (IZ) (Pseudomonas aeruginosa) [mm] |
| --- | --- | --- | --- | --- | --- | --- | --- | --- | --- | --- | --- | --- | --- | --- | --- | --- |
| 25 (≈ 64.4 µM) | 25 (≈ 64.4 µM) | 25 (≈ 64.4 µM) | 25 (≈ 64.4 µM) | 25 (≈ 64.4 µM) | 25 (≈ 64.4 µM) | 25 (≈ 64.4 µM) | 25 (≈ 64.4 µM) | Cc1ccc(OCc2ccccc2-c2nnc(SCc3ccccc3)o2)cc1 | <10 | <10 | <10 | <10 | <10 | <10 | <10 | <10 |
| 6.25 (≈ 13.7 µM) | 6.25 (≈ 13.7 µM) | 6.25 (≈ 13.7 µM) | 6.25 (≈ 13.7 µM) | 6.25 (≈ 13.7 µM) | 6.25 (≈ 13.7 µM) | 6.25 (≈ 13.7 µM) | 6.25 (≈ 13.7 µM) | Cc1ccc(OCc2ccccc2-c2nnc(SCc3ccc(Cl)cc3Cl)o2)cc1 | 16 | 16 | 16 | 16 | 16 | 16 | 16 | 16 |
| 6.25 (≈ 13.1 µM) | 6.25 (≈ 13.1 µM) | 6.25 (≈ 13.1 µM) | 6.25 (≈ 13.1 µM) | 6.25 (≈ 13.1 µM) | 6.25 (≈ 13.1 µM) | 6.25 (≈ 13.1 µM) | 6.25 (≈ 13.1 µM) | Clc1ccc(OCc2ccccc2-c2nnc(SCc3ccc(Cl)cc3Cl)o2)cc1 | 16 | 16 | 16 | 16 | 16 | 16 | 16 | 16 |
| 12.5 (≈ 29.6 µM) | 12.5 (≈ 29.6 µM) | 12.5 (≈ 29.6 µM) | 12.5 (≈ 29.6 µM) | 12.5 (≈ 29.6 µM) | 12.5 (≈ 29.6 µM) | 12.5 (≈ 29.6 µM) | 12.5 (≈ 29.6 µM) | Cc1cccc(CSc2nnc(-c3ccccc3COc3ccc(Cl)cc3)o2)c1 | 11 | 11 | 11 | 11 | 11 | 11 | 11 | 11 |
|  |  |  | 12.5 (≈ 33.1 µM) | 12.5 (≈ 33.1 µM) | 12.5 (≈ 33.1 µM) |  | 12.5 (≈ 33.1 µM) | Cc1ccc(OCc2ccccc2-c2nnc(-c3cccnc3Cl)o2)cc1 |  |  |  | 11 | 11 | 11 |  | 11 |
| 6.25 | 3.12 | 6.25 |  |  |  | 3.12 |  | Cc1cc(C2CCCCC2)n(O)c(=O)c1.NCCO [CICLOPIROX OLAMINE] | 25 | 27 | 20 |  |  |  | 25 |  |
